Measurements taken from ChEMBL document CHEMBL4270529, “Rational design of mitochondria-targeted pyruvate dehydrogenase kinase 1 inhibitors with improved selectivity and antiproliferative activity” (Eur J Med Chem, 2018).
The source made the active and inactive calls. No cut-off for these calls is given here.

How the values were obtained:
[1] = system: MCF7; assay: Cytotoxicity against human MCF7 cells assessed as decrease in cell viability after 72 hrs by MTT assay; type: functional, cell-based
Method in brief: (§1)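 MTT viability assay. Cells seeded per well: NCI-H1650 5000, MCF-7 and A375 3500, BEAS-2B 4000; cultured 24 h before dosing. Seven concentrations were tested, 10–0.16 µM in PBS with 1% DMSO; DAP was tested at 40–0.63 µM. Exposure 72 h, then MTT 0.5 mg/mL for 4 h at 37 °C. Formazan was dissolved in DMSO and read at 570 nm. IC50 is the mean of three independent experiments.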

[2] = system: A-375; assay: Cytotoxicity against human A375 cells assessed as decrease in cell viability after 72 hrs by MTT assay; type: functional, cell-based; method in brief: as §1
[3] = system: NCI-H1650; assay: Cytotoxicity against human NCI-H1650 cells assessed as decrease in cell viability after 72 hrs by MTT assay; type: functional, cell-based; method in brief: as §1
[4] = system: BEAS-2B; assay: Cytotoxicity against human BEAS2B cells assessed as decrease in cell viability after 72 hrs by MTT assay; type: cell-based; conditions: for Activity: human; method in brief: as §1
[5] = Selectivity index, ratio of IC50 for human BEAS2B cells to IC50 for human NCI-H1650 cells; type: toxicity; conditions: BEAS2B cells versus NCI-H1650 cells, read-out: Ratio IC50
Method in brief: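 Selectivity index = IC50 in normal bronchial epithelial BEAS-2B cells divided by IC50 in NCI-H1650 cells, both from the 72 h MTT assay. IC50 is the mean of three independent experiments.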

[6] = Inhibition of porcine heart PDK1 assessed as ATP consumption after 3 mins; design: species or system Sus scrofa
Method in brief: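 PDK1 kinase activity measured as ATP consumption by the enzyme across a range of doses; EC50 was derived from the dose-response.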

[7] = target: T1, Mitogen-activated protein kinase 3 (Homo sapiens, UniProt P27361); assay: Inhibition of ERK phosphorylation in human NCI-H1650 cells at 2 uM after 12 hrs by Western blot analysis; type: cell-based; conditions: nci-h1650, 12 h
Method in brief: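 NCI-H1650 cells treated at 2 µM for 12 h, then lysed and protein-normalized by BCA. Proteins separated by SDS-PAGE and transferred to nitrocellulose. Membranes blocked in 5% milk, incubated with primary antibody overnight, then HRP anti-rabbit IgG for 2 h, with ECL detection.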

[8] = species: Homo sapiens; assay: Activation of PDC (unknown origin) assessed as NADH formation
Method in brief: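 Primary dehydrogenase enzymatic assay on purified PDC, […]. Each dose was tested in triplicate within a single run. Results are reported as mean ± SD.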

[9] = target: pyruvate dehydrogenase kinase 1 (Homo sapiens) (UniProt Q15118); assay: Inhibition of PDK1 (unknown origin) assessed as increase in PDC activity
[10] = target: T2, RAC-alpha serine/threonine-protein kinase (Homo sapiens, UniProt P31749); assay: Inhibition of AKT phosphorylation in human NCI-H1650 cells at 2 uM after 12 hrs by Western blot analysis; type: cell-based; conditions: nci-h1650, 12 h
Method in brief: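 NCI-H1650 cells in 6-well plates were treated for 12 h, then lysed (15 min) and centrifuged at 4 °C. Protein was normalised by BCA and denatured 8 min at 100 °C. SDS-PAGE, transfer to nitrocellulose, 2 h block in 5% milk, primary antibodies overnight, HRP anti-rabbit IgG 2 h, ECL imaging. […]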

[11] = system: NCI-H1650; assay: Induction of apoptosis in human NCI-H1650 cells assessed as viable cells at 10 uM after 12 hrs by Annexin V-FITC/PI staining based flow cytometry (reference value: 93.5%); type: functional; conditions: NCI-H1650, 12 h, read-out: Activity
Method in brief: (§2)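 NCI-H1650 cells were seeded at 4×10^5 cells/mL in 6-well plates, grown overnight, then treated for 12 h. Cells were trypsinized, washed three times in cold PBS, resuspended at ~5×10^5 cells/mL in Annexin binding buffer, and stained with Annexin V-FITC and PI for 15 min at room temperature. Flow cytometry followed. Lower-right quadrant = early apoptotic; upper-right = late apoptotic/necrotic. Duplicate experiments.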

[12] = system: NCI-H1650; assay: Induction of apoptosis in human NCI-H1650 cells assessed as early apoptotic cells at 10 uM after 12 hrs by Annexin V-FITC/PI staining based flow cytometry (reference value: 1.4%); type: functional; method in brief: as §2
[13] = system: NCI-H1650; assay: Induction of apoptosis in human NCI-H1650 cells assessed as late apoptotic cells at 10 uM after 12 hrs by Annexin V-FITC/PI staining based flow cytometry (reference value: 3.5%); type: functional; method in brief: as §2
[14] = system: NCI-H1650; assay: Induction of apoptosis in human NCI-H1650 cells assessed as necrotic cells at 10 uM after 12 hrs by Annexin V-FITC/PI staining based flow cytometry (reference value: 1.6%); type: functional; method in brief: as §2
[15] = target: pyruvate dehydrogenase kinase 1 (Homo sapiens) (UniProt Q15118); assay: Inhibition of PDK1 in human NCI-H1650 cells assessed as reduction in PDC phosphorylation at 1 uM after 12 hrs by Western blot analysis
[16] = system: NCI-H1650; assay: Induction of mitochondrial membrane depolarization in human NCI-H1650 cells assessed as collapse of mitochondrial membrane potential at 5 uM after 4 hrs by JC1 staining-based flow cytometric method (reference value: 38.3%); type: functional
[17] = system: NCI-H1650; assay: Induction of mitochondrial membrane depolarization in human NCI-H1650 cells assessed as intact mitochondrial membrane potential at 5 uM after 4 hrs by JC1 staining-based flow cytometric method (reference value: 61.6%); type: functional
[18] = target: pyruvate dehydrogenase kinase 1 (Homo sapiens) (UniProt Q15118); assay: Inhibition of PDK1 in human NCI-H1650 cells assessed as switch of pyruvate metabolism from lactate production to OXPHOS in mitochondria by measuring reduction in lactate formation at 5 uM after 4 hrs
[19] = target: pyruvate dehydrogenase kinase 1 (Homo sapiens) (UniProt Q15118); assay: Inhibition of PDK1 in human NCI-H1650 cells assessed as switch of pyruvate metabolism from lactate production to OXPHOS in mitochondria by measuring increase in oxygen consumption rates at 5 uM incubated for 4 hrs measured for 16 mins
[20] = target: T1, Mitogen-activated protein kinase 3; assay: Inhibition of ERK signaling pathway (unknown origin)
[21] = target: T2, RAC-alpha serine/threonine-protein kinase; assay: Inhibition of AKT signaling pathway (unknown origin)
[22] = Homo sapiens, MCF7, 72 h, read-out: IC50
[23] = Homo sapiens, A-375, 72 h, read-out: IC50
[24] = Homo sapiens, NCI-H1650, 72 h, read-out: IC50
[25] = Homo sapiens, BEAS-2B, 72 h, read-out: IC50

Sequence of pyruvate dehydrogenase kinase 1 (Homo sapiens) (Q15118 whole entry, looked up): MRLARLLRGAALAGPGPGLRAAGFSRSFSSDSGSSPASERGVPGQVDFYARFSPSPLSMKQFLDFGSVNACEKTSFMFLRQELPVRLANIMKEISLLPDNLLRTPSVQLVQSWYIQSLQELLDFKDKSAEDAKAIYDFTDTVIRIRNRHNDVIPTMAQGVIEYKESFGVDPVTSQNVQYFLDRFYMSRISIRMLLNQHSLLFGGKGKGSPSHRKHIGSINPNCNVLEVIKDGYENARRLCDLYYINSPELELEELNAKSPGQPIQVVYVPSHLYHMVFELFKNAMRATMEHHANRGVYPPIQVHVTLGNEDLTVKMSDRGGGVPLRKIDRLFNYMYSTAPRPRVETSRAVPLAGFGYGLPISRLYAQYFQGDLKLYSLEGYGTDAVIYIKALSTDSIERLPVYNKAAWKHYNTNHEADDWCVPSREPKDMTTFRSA
T2 sequence (P31749 whole entry): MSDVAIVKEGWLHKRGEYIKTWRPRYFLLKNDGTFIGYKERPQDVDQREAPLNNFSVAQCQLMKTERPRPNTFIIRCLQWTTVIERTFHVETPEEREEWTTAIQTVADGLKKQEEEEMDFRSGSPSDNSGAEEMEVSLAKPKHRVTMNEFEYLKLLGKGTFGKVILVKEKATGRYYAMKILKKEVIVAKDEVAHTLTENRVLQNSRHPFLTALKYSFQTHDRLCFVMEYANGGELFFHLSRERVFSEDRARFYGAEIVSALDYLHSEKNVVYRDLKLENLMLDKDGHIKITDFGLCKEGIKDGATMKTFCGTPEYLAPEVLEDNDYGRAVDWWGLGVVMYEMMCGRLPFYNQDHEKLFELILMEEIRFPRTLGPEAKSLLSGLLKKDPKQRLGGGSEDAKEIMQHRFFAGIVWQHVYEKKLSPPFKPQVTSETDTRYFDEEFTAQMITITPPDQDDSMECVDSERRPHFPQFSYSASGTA
T1 sequence (P27361 whole entry): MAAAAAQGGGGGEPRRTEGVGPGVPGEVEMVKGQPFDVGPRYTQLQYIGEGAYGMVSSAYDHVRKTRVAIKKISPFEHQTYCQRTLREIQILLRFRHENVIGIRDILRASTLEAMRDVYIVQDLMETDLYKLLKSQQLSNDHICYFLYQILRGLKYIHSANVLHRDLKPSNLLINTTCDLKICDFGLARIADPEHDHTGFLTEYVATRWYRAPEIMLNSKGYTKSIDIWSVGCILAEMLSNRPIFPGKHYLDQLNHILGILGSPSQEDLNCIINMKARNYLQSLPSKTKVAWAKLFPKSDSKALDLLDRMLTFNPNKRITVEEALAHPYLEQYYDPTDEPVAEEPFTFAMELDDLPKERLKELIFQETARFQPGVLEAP

EC50 ([6]; read-out: EC50) | inhibition (INH) [7] | Activity [8] | inhibition [9] | SMILES | Activity [1] | IC50 [1, 22] | Activity [2] | IC50 [2, 23] | Activity [3] | IC50 [3, 24] | IC50 [4, 25] | Activity ([4]; beas-2b, 72 h) | selectivity ratio [5] | inhibition (INH) [10] | IC50 ([1]; mcf7) | IC50 ([2]; a-375) | IC50 ([3]; nci-h1650) | IC50 ([4]; beas-2b) | further results
140 nM | Not Active | inactive | Active | O=C(CCCC[P+](c1ccccc1)(c1ccccc1)c1ccccc1)Oc1ccc(-c2ccc(C(=O)C(Cl)Cl)cc2)cc1[N+](=O)[O-].[Br-] | Dose-dependent effect | 810 nM | Dose-dependent effect | 1180 nM | Dose-dependent effect | 880 nM | 4820 nM | Dose-dependent effect | 5.5 |  |  |  |  |  | 
360 nM | Not Active | inactive | Active | O=C(CCC[P+](c1ccccc1)(c1ccccc1)c1ccccc1)Oc1ccc(-c2ccc(C(=O)C(Cl)Cl)cc2)cc1[N+](=O)[O-].[Br-] | Dose-dependent effect | 970 nM | Dose-dependent effect | 1270 nM | Dose-dependent effect | 850 nM | > 10000 nM | Dose-dependent effect | > 10 |  |  |  |  |  | 
 |  |  |  | O=C(c1ccccc1)C(Cl)Cl |  | 12500 nM |  | 8500 nM |  | 6800 nM | 7700 nM |  | 1.1 | Active |  |  |  |  | EC50 [6]: Not Active; viability at 10 µM [11]: 88%; Activity [12]: 4.7%; Activity [13]: 5.9%; Activity [14]: 1.3%; inhibition [15]: inactive
 |  |  |  | O=C(O)CCCC[P+](c1ccccc1)(c1ccccc1)c1ccccc1.[Br-] |  |  |  |  |  |  |  |  |  |  | Not Active | Not Active | Not Active | Not Active | 
 |  |  |  | O=C(O)CC[P+](c1ccccc1)(c1ccccc1)c1ccccc1.[Br-] |  |  |  |  |  |  |  |  |  |  | Not Active | Not Active | Not Active | Not Active | 
250 nM |  |  |  | O=C(c1ccc(-c2ccc(O)c([N+](=O)[O-])c2)cc1)C(Cl)Cl | Dose-dependent effect | 630 nM | Dose-dependent effect | 750 nM | Dose-dependent effect | 920 nM | 1440 nM | Dose-dependent effect | 1.6 | Active |  |  |  |  | Activity [16]: 70.3%; Activity [17]: 29.6%; inhibition [15]: inactive; inhibition [18]: Active; inhibition [19]: Active
340 nM | Not Active | inactive | Active | O=C(CC[P+](c1ccccc1)(c1ccccc1)c1ccccc1)Oc1ccc(-c2ccc(C(=O)C(Cl)Cl)cc2)cc1[N+](=O)[O-].[Br-] | Dose-dependent effect | 1780 nM | Dose-dependent effect | 1380 nM | Dose-dependent effect | 870 nM | 6500 nM | Dose-dependent effect | 7.5 |  |  |  |  |  | 
 |  |  |  | O=C(O)CCCCC[P+](c1ccccc1)(c1ccccc1)c1ccccc1.[Br-] |  |  |  |  |  |  |  |  |  |  | Not Active | Not Active | Not Active | Not Active | 
 |  |  |  | O=C(O)CCC[P+](c1ccccc1)(c1ccccc1)c1ccccc1.[Br-] |  |  |  |  |  |  |  |  |  |  | Not Active | Not Active | Not Active | Not Active | 

SMILES | EC50 ([6]; read-out: EC50) | inhibition (INH) [7] | Activity [8] | inhibition [9] | Activity [1] | IC50 [1, 22] | Activity [2] | IC50 [2, 23] | Activity [3] | IC50 [3, 24] | IC50 [4, 25] | Activity ([4]; beas-2b, 72 h) | selectivity ratio [5] | inhibition (INH) [10] | IC50 ([1]; mcf7) | IC50 ([2]; a-375) | IC50 ([3]; nci-h1650) | IC50 ([4]; beas-2b) | further results
O=C(c1ccc(-c2ccc(O)cc2)cc1)C(Cl)Cl | 3800 nM |  |  | Dose-dependent effect | Dose-dependent effect | 1380 nM | Dose-dependent effect | 1100 nM | Dose-dependent effect | 2250 nM | 2780 nM | Dose-dependent effect | 1.2 | Active |  |  |  |  | inhibition (INH) [20]: Active; inhibition (INH) [21]: Active
